Results reported in ChEMBL document CHEMBL4130484, “Identification and optimization of novel 6-acylamino-2-aminoquinolines as potent Hsp90 C-terminal inhibitors” (Eur J Med Chem, 2017).
Converted amounts (≈) assume the structure as drawn.

How the values were obtained:
MCF7 [1] = experiment: Antiproliferative activity against human MCF7 cells incubated for 72 hrs by MTT assay; format: functional, cell-based; settings: MCF7, 72 h
Procedure, shortened: (§1)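 MTT antiproliferation assay in MCF7 and SKBr3 breast cancer cells; IC50 determined.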

SK-BR-3 = experiment: Antiproliferative activity against human SKBR3 cells incubated for 72 hrs by MTT assay; format: functional, cell-based; settings: SK-BR-3, 72 h; procedure, shortened: as §1
MCF7 [2] = experiment: Growth inhibition of human MCF7 cells at 50 uM incubated for 72 hrs by MTT assay; format: functional; settings: MCF7, 72 h, read-out: GI
Procedure, shortened: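 MTT screen in MCF7 cells at a single concentration of 50 µM; growth inhibition rate recorded.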

[3] = Distribution coefficient, log D of the compound at pH 7.4; format: physicochemical; settings: octanol/water
Procedure, shortened: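 Log D at pH 7.4 measured on a PULSE platform.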

[4] = Permeability coefficient of the compound at pH 7.4 by double-sink PAMPA; format: ADME; settings: read-out: permeability
Procedure, shortened: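 Double-sink PAMPA at pH 7.4 on a PAMPA Explorer instrument; Pe reported as mean ± SD, n = 3.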

[5] = Intrinsic aqueous solubility of the compound; format: physicochemical
Procedure, shortened: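 Intrinsic aqueous solubility determined on a Gemini Profiler instrument.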

Row | SMILES | IC50 (MCF7 [1]) [µM] | IC50 (SK-BR-3) [µM] | also measured
1 | CCN1CCN(c2cc(C)c3cc(NC(=O)c4cccc(Cl)c4)ccc3n2)CC1 | 3.82 | 17.8 | 
2 | CCCOc1cccc(C(=O)NC(=S)Nc2ccc(N3CCCCC3)c(Cl)c2)c1 |  |  | inhibition of growth at 50 µM (MCF7 [2]): < 50%
3 | O=C(Nc1nc(C(=O)NCCCN2CCCC2=O)cs1)c1ccc2c(c1)OCO2 |  |  | inhibition of growth at 50 µM (MCF7 [2]): < 50%
4 | Cc1cc(N2CCN(C(C)C)CC2)nc2ccc(NC(=O)c3ccc(Cl)c(Cl)c3)cc12 | 1.71 | 6.68 | 
5 | CCN1CCN(CCCNC(=O)c2nc(-c3nn(-c4ccc(C)cc4)c(=O)n(C)c3=O)no2)CC1 |  |  | inhibition of growth at 50 µM (MCF7 [2]): < 50%
6 | CCN(CC)CCOC(=O)c1ccc(NC(=O)c2ccc(OC)cc2)cc1 |  |  | inhibition of growth at 50 µM (MCF7 [2]): < 50%
7 | CCN1CCN(c2cc(C)c3cc(NC(=O)c4ccco4)ccc3n2)CC1 | 41.2 | 37.5 | 
8 | CCN1CCN(c2cc(C)c3cc(NC(=O)c4cccc(Br)c4)ccc3n2)CC1 | 11.6 | 13.3 | 
9 | CCN1CCN(c2cc(C)c3cc(NC(=O)c4cc5ccccc5[nH]4)ccc3n2)CC1 | 2.95 | 2.55 | 
10 | CCN1CCN(c2cc(C)c3cc(NC(=O)c4ccccc4C)ccc3n2)CC1 | 10.9 | 29.2 | 
11 | COc1ccc(NC(=O)c2nnc(COCC(=O)NCCN(C)C)s2)cc1 |  |  | inhibition of growth at 50 µM (MCF7 [2]): < 50%
12 | CCN1CCN(c2cc(C)c3cc(NC(=O)c4ccc(OC)cc4)ccc3n2)CC1 | 7.69 | 9 | 
13 | Cc1cc(N2CCCC2)nc2ccc(NC(=O)c3ccc(Cl)c(Cl)c3)cc12 | 26.3 | 43.4 | 
14 | Cc1cc(N(C)C)nc2ccc(NC(=O)c3ccc(Cl)c(Cl)c3)cc12 | 33.3 | > 50 | 
15 | COc1ccc(-c2noc(C(=O)NCc3ccc(CN4CCOCC4)cc3)n2)cc1OC |  |  | inhibition of growth at 50 µM (MCF7 [2]): < 50%
16 | COc1cc(NC(=O)N2CCC(CC(=O)NCCN3CCCC3)CC2)cc(OC)c1OC |  |  | inhibition of growth at 50 µM (MCF7 [2]): < 50%
17 | CCN1CCN(c2cc(C)c3cc(NC(=O)c4ccc(F)cc4)ccc3n2)CC1 | 4.03 | 19.8 | 
18 | CCN1CCN(c2cc(C)c3cc(NC(=O)c4ccccc4Cl)ccc3n2)CC1 | > 50 | > 50 | 
19 | CCN1CCN(c2cc(C)c3cc(NC(=O)c4ccccc4F)ccc3n2)CC1 | 32.6 | 38.1 | 
20 | CCN1CCN(c2cc(C)c3cc(NC(=O)c4cccc(F)c4)ccc3n2)CC1 | 8.92 | 24.9 | 

Row | SMILES | IC50 (MCF7 [1]) [µM] | IC50 (SK-BR-3) [µM] | also measured
21 | CCN1CCN(c2cc(C)c3cc(NC(=O)c4cccnc4)ccc3n2)CC1 | 26.6 | 10.6 | 
22 | CCN1CCN(c2cc(C)c3cc(NC(=O)c4cccc(C)c4)ccc3n2)CC1 | 7.8 | 13.7 | 
23 | COc1ccc(C(=O)Nc2cnn(-c3ncc(N4CCSCC4)cn3)c2)cc1F |  |  | inhibition of growth at 50 µM (MCF7 [2]): < 50%
24 | CCN(CC)CCNc1cc(C)c2cc(NC(=O)c3ccc(Cl)c(Cl)c3)ccc2n1 | 1.42 | 3.71 | logD [3]: 1.66; Papp [4]: 28.1 ×10⁻⁶ cm/s; solubility [5]: 95.2 µg/mL (≈ 214 µM)
25 | Cc1cc(N2CCN(C)CC2)nc2ccc(NC(=O)c3ccc(Cl)c(Cl)c3)cc12 | 3 | 6.32 | 
26 | CCN1CCN(c2cc(C)c3cc(NC(=O)c4ccccc4)ccc3n2)CC1 | 14.2 | 18.4 | 
27 | CCc1ccc(C(=O)Nc2ccc3nc(N4CCN(CC)CC4)cc(C)c3c2)cc1 | 3.06 | 9.85 | 
28 | CCN1CCN(C(=O)CSCc2nnc(C(=O)Nc3ccc(OC)cc3)s2)CC1 |  |  | inhibition of growth at 50 µM (MCF7 [2]): < 50%
29 | CCn1c(C(=O)NCCN2CCOCC2)cc2cc(NC(=O)c3ccc(F)cc3)ccc21 |  |  | inhibition of growth at 50 µM (MCF7 [2]): < 50%
30 | CCN1CCN(c2cc(C)c3cc(NC(=O)c4cc(Cl)cc(Cl)c4)ccc3n2)CC1 | 6.09 | 2.66 | 
31 | Cc1cc(N2CCCCC2)nc2ccc(NC(=O)c3ccc(Cl)c(Cl)c3)cc12 | 31.1 | 42.5 | 
32 | CCN1CCN(c2cc(C)c3cc(NC(=O)c4ccccc4OC)ccc3n2)CC1 | 13.2 | 15.7 | 
33 | CCN1CCN(c2cc(C)c3cc(NC(=O)c4ccccc4Br)ccc3n2)CC1 | 27.5 | 39.2 | 
34 | CCN1CCN(c2cc(C)c3cc(NC(=O)c4ccncc4)ccc3n2)CC1 | > 50 | > 50 | 
35 | Cc1cc(NCCN2CCCC2)nc2ccc(NC(=O)c3ccc(Cl)c(Cl)c3)cc12 | 1.28 | 9.53 | logD [3]: 1.72; Papp [4]: 20.8 ×10⁻⁶ cm/s; solubility [5]: 84.5 µg/mL (≈ 191 µM)
36 | COCc1nnc(C(=O)Nc2ccc(C(=O)NCCCN3CCCCC3)cc2)s1 |  |  | inhibition of growth at 50 µM (MCF7 [2]): < 50%
37 | CCN1CCN(c2cc(C)c3cc(NC(=O)c4ccc5c(c4)OCO5)ccc3n2)CC1 | 4.61 | 12.6 | 
38 | CC(C)c1cc(C(=O)N2Cc3ccc(CN4CCN(C)CC4)cc3C2)c(O)cc1O [ONALESPIB] | 0.032 | 0.045 | 
39 | Cc1cc(NCCN(C)C)nc2ccc(NC(=O)c3ccc(Cl)c(Cl)c3)cc12 | 2.55 | 6.67 | logD [3]: 1.47; Papp [4]: 3.13 ×10⁻⁶ cm/s; solubility [5]: 122 µg/mL (≈ 292 µM)
40 | CCN1CCN(c2cc(C)c3cc(NC(=O)c4ccc(F)c(F)c4)ccc3n2)CC1 | 5.23 | 1.98 | 

Row | SMILES | IC50 (MCF7 [1]) [µM] | IC50 (SK-BR-3) [µM] | also measured
41 | CCN1CCN(c2cc(C)c3cc(NC(=O)c4ccc(Br)cc4)ccc3n2)CC1 | 5.94 | 6.31 | 
42 | COc1ccc(C(=O)Nc2ccc3nc(CN4CCN(C)CC4)n(C)c3c2)cc1OC |  |  | inhibition of growth at 50 µM (MCF7 [2]): 50.8%
43 | CNc1cc(C)c2cc(NC(=O)c3ccc(Cl)c(Cl)c3)ccc2n1 | 2.52 | 6.35 | 
44 | Cc1cc(NCCN2CCOCC2)nc2ccc(NC(=O)c3ccc(Cl)c(Cl)c3)cc12 | 5.23 | 9.16 | logD [3]: 2.64; Papp [4]: 49.8 ×10⁻⁶ cm/s; solubility [5]: 76.2 µg/mL (≈ 166 µM)
45 | CCN1CCN(c2cc(C)c3cc(NC(=O)c4ccc(OC)c(OC)c4)ccc3n2)CC1 | 3.65 | 2.71 | 
46 | CCN1CCN(c2cc(C)c3cc(NC(=O)c4ccc(Cl)c(Cl)c4)ccc3n2)CC1 | 1.38 | 2.16 | logD [3]: 3.67; Papp [4]: 25.9 ×10⁻⁶ cm/s; solubility [5]: 11.3 µg/mL (≈ 25.5 µM)
47 | Cc1cc(NCCN2CCN(C)CC2)nc2ccc(NC(=O)c3ccc(Cl)c(Cl)c3)cc12 | 1.7 | 2.69 | logD [3]: 1.73; Papp [4]: 7.71 ×10⁻⁶ cm/s; solubility [5]: 106 µg/mL (≈ 224 µM)
48 | COc1ccc(C(=O)Nc2nc(CC(=O)N3CCN(c4ccccc4)CC3)cs2)cc1OC |  |  | inhibition of growth at 50 µM (MCF7 [2]): < 50%
49 | CCc1ccccc1C(=O)Nc1ccc2nc(N3CCN(CC)CC3)cc(C)c2c1 | 15.8 | 23.9 | 
50 | O=C(Nc1nc(C(=O)NCCN2CCCCC2)cs1)c1ccc2c(c1)OCO2 |  |  | inhibition of growth at 50 µM (MCF7 [2]): < 50%
51 | CCN1CCN(Cc2nc3ccc(NC(=O)c4ccc(OC)cc4)cc3n2C(C)C)CC1 |  |  | inhibition of growth at 50 µM (MCF7 [2]): 55%
52 | CCN1CCN(c2cc(C)c3cc(NC(=O)c4ccc(C)cc4)ccc3n2)CC1 | 6.74 | 11.4 | 
53 | CCN1CCN(c2cc(C)c3cc(NC(=O)c4ccc(Cl)cc4)ccc3n2)CC1 | 1.53 | 3.02 | 
54 | CCN1CCN(c2cc(C)c3cc(NC(=O)c4ccc[nH]4)ccc3n2)CC1 | 14.7 | 13.2 | 
55 | O=C(NCCCN1CCOCC1)c1ccc(NC(=O)c2nnc(COc3ccccc3)s2)cc1 |  |  | inhibition of growth at 50 µM (MCF7 [2]): 50.6%
56 | CCN1CCN(c2cc(C)c3cc(NC(=O)c4ccc5ccccc5n4)ccc3n2)CC1 | 7.06 | 3.76 | 
57 | CCNc1cc(C)c2cc(NC(=O)c3ccc(Cl)c(Cl)c3)ccc2n1 | 48.6 | 28.2 | 
58 | COc1ccc(C(=O)Nc2ccc3nc(SCC(=O)N4CCCC4)sc3c2)cc1 |  |  | inhibition of growth at 50 µM (MCF7 [2]): 62.5%
59 | CCN(CC)c1cc(C)c2cc(NC(=O)c3ccc(Cl)c(Cl)c3)ccc2n1 | > 50 | 41.2 | 
60 | Cc1cc(N2CCOCC2)nc2ccc(NC(=O)c3ccc(Cl)c(Cl)c3)cc12 | 12 | 15.1 | 
